{"source": "PubChem BioAssay AID2052", "about": "(NMMLSC, 2009)", "note": "The whole screen tested about 330,000 compounds, of which about 220 (0.067%) were called active. This is one part of a sample in which actives are shown more often than they occur.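 Rule for the calls: active = response, share of CD8 T cells binding vesicles, and their 90th percentile fluorescence all below set limits (cut at about 80% in these data, passing the limit was not always enough); inactive = the rest, inconclusive results apart.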"}
{"assay": "murine CD8 T cell vesicle adhesion modulation – mouse 2C CD8+ T cells, flow cytometry, primary screen (AID 2052);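 for double positive events: binding gate set so that unloaded-vesicle control wells show 10% double positive cells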;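 for response (vesicle binding): values below 100% mean blocked vesicle binding to the CD8+ T cells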", "settings": "2C CD8+ T cell-vesicle binding, at 7 µM, stronger effect = lower value; double positive events: measured here: CD8+ vesicle-bound cell fraction", "how_it_was_run": "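Test system: purified 2C TCR transgenic mouse naive CD8+ T cells. Probe or stimulus: QL9-peptide-loaded Drosophila micro-vesicles bearing Ld, ICAM-1 and B7-1. Incubation: binding step 1.5 h, 37 °C, antibody labelling 20 min, ice. Measured by: flow cytometry of vesicle-bound cells.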", "units": {"double positive events": "%"}}
{"smiles": "CCOc1cc(C2C(C(=O)OC(C)C)=C(C)NC3=C2C(=O)CCC3)cc([N+](=O)[O-])c1O", "note": "(configuration not stated)", "double positive events": 47.9, "response (vesicle binding)": "162% (inactive)"}
{"smiles": "CCc1ccc(NC(=O)C(=O)N/N=C(\\C)CC(=O)NCCOC)cc1", "double positive events": 23.6, "response (vesicle binding)": "154% (inactive)"}
{"smiles": "O=C(Nc1ccc(N2CCOCC2)cc1)c1ccc(-c2ccccc2[N+](=O)[O-])o1", "double positive events": 30.7, "response (vesicle binding)": "205% (inactive)"}
{"smiles": "CC(C)N1CCC(NC(=O)Nc2ccccc2)CC1", "double positive events": 60.7, "response (vesicle binding)": "257% (inactive)"}
{"smiles": "COc1ccc(C(=O)OCC(=O)NC(=O)CCSc2ccccc2)cc1", "double positive events": 48.7, "response (vesicle binding)": "413% (inactive)"}
{"smiles": "Cc1sc2ncnc(SCC(=O)Nc3ccc(CN4CCCC4)cc3)c2c1C", "double positive events": 35.3, "response (vesicle binding)": "104% (inactive)"}
{"smiles": "O=C(O)c1ccccc1-c1ccccc1C(=O)NCCc1ccccc1", "double positive events": 29.9, "response (vesicle binding)": "437% (inactive)"}
{"smiles": "CC1(C)C[C@H]2C3=CCC4[C@@]5(C)CC[C@H](O)[C@](C)(CO)C5CC[C@@]4(C)[C@]3(C)C[C@@H](O)[C@@]2(CO)[C@@H](O)[C@@H]1O", "note": "(some centres not stated)", "double positive events": 14.8, "response (vesicle binding)": "534% (inactive)"}
{"smiles": "C[C@H](OC(=O)n1ccnc1)[C@@H]1O[C@@]2(C)CCC[C@@H]1O2", "double positive events": 24.9, "response (vesicle binding)": "376% (inactive)"}
{"smiles": "O=C(CC1Oc2ccccc2NC1=O)NCCCN1CCN(Cc2ccccc2)CC1", "note": "(configuration not stated)", "double positive events": 40.4, "response (vesicle binding)": "363% (inactive)"}
{"smiles": "O=C1C=C(c2cccc(Br)c2)C[C@@H](c2ccc(F)cc2)C1", "double positive events": 26, "response (vesicle binding)": "405% (inactive)"}
{"smiles": "COCCN1C2=C(COC(C)(C)C2)C(=S)NC1c1ccccc1", "note": "(configuration not stated)", "double positive events": 26.4, "response (vesicle binding)": "676% (inactive)"}
{"smiles": "CCOC(=O)N1CCN(S(=O)(=O)c2ccc3c(c2)C(C)C(=O)N3)CC1", "note": "(configuration not stated)", "double positive events": 29.9, "response (vesicle binding)": "289% (inactive)"}
{"smiles": "COc1cccc(NC(=O)COc2cc(C)cc3oc(=O)cc(C)c23)c1", "double positive events": 34.7, "response (vesicle binding)": "510% (inactive)"}
{"smiles": "COc1ccc(C2c3[nH]c4ccccc4c3C[C@H]3C(=O)N(CC(C)C)CC(=O)N23)c(OC)c1", "note": "(some centres not stated)", "double positive events": 23.9, "response (vesicle binding)": "1350% (inactive)"}
{"smiles": "COc1cccc(C(=O)NNC(=O)/C=C/c2ccccc2)c1", "double positive events": 61.7, "response (vesicle binding)": "433% (inactive)"}
{"smiles": "CC1C(c2ccccc2)=[N+]([O-])C2(CCCC2)N1O", "note": "(configuration not stated)", "double positive events": 34.2, "response (vesicle binding)": "259% (inactive)"}
{"smiles": "CCOC(=O)c1ccccc1NC(=S)N1CCC(C(N)=O)CC1", "double positive events": 33.7, "response (vesicle binding)": "285% (inactive)"}
{"smiles": "COc1ccc(CCNC(=O)CN(c2ccccc2)S(C)(=O)=O)cc1OC", "double positive events": 42.8, "response (vesicle binding)": "345% (inactive)"}
{"smiles": "Cn1nnc(NC(=S)NC(=O)c2ccccc2)n1", "double positive events": 30.5, "response (vesicle binding)": "556% (inactive)"}
{"smiles": "CCc1nc2ccccc2c(C(=O)OC2CCCCC2=O)c1C", "note": "(configuration not stated)", "double positive events": 48.4, "response (vesicle binding)": "288% (inactive)"}
{"smiles": "COc1cc(NC(=S)NNC(=O)CC(C)C)c(OC)cc1Cl", "double positive events": 66.1, "response (vesicle binding)": "458% (inactive)"}
{"smiles": "OCC(CO)(CO)NCc1ccc(-c2ccccc2)cc1", "double positive events": 35.7, "response (vesicle binding)": "0% (inactive)"}
{"smiles": "COc1ccc(OC)c(C(c2nnnn2C(C)(C)C)N2CCc3ccccc3C2)c1", "note": "(configuration not stated)", "double positive events": 55.6, "response (vesicle binding)": "342% (inactive)"}
{"smiles": "Cc1c(Cl)cccc1NC(=S)NCC(O)c1ccccc1", "note": "(configuration not stated)", "double positive events": 56.7, "response (vesicle binding)": "132% (inactive)"}
{"smiles": "CCN1CCN(C(=O)C2CCN(S(=O)(=O)c3cc(Cl)ccc3Cl)CC2)CC1", "double positive events": 29.3, "response (vesicle binding)": "223% (inactive)"}
{"smiles": "Cc1ccc(NC(=O)CN(C)S(=O)(=O)c2cnc[nH]2)cc1C", "double positive events": 18.7, "response (vesicle binding)": "261% (inactive)"}
{"smiles": "Cc1nn(CCOc2ccc(Br)cc2)c(C)c1[N+](=O)[O-]", "double positive events": 61.8, "response (vesicle binding)": "447% (inactive)"}
{"smiles": "COC(=O)C1=CO[C@@H](O[C@@H]2O[C@H](CO)[C@@H](O)[C@H](O)[C@H]2O)C2C1C[C@H](O)[C@@H]2C", "note": "(some centres not stated)", "double positive events": 33.1, "response (vesicle binding)": "220% (inactive)"}
{"smiles": "COc1ccccc1OCCn1c(SCC(N)=O)nc2ccccc21", "double positive events": 16, "response (vesicle binding)": "348% (inactive)"}
{"smiles": "CNC(=O)c1nnn(-c2ccccc2)c1C(=O)NC", "double positive events": 57.6, "response (vesicle binding)": "329% (inactive)"}
{"smiles": "CCN(CC(=O)Nc1c(F)cccc1F)C(=O)CN1c2cccc3cccc(c23)S1(=O)=O", "double positive events": 43.4, "response (vesicle binding)": "247% (inactive)"}
{"smiles": "CCN1CCN(C(=O)c2cc3cc4ccc(OC)cc4nc3s2)CC1", "double positive events": 24.6, "response (vesicle binding)": "601% (inactive)"}
{"smiles": "CN1C(=O)/C(=C/C=C2\\SCCN2C)OC1=S", "double positive events": 25.3, "response (vesicle binding)": "177% (inactive)"}
{"smiles": "CCOc1ccc(CCNC(=O)COC(=O)C2CCN(c3ccc(C(F)(F)F)cn3)CC2)cc1OCC", "double positive events": 38.6, "response (vesicle binding)": "818% (inactive)"}
{"smiles": "Cn1nnnc1NCc1ccc(Cl)c(Cl)c1", "double positive events": 43.7, "response (vesicle binding)": "445% (inactive)"}
{"smiles": "Cn1ccc(=NC=C(C#N)C#N)c2ccccc21", "double positive events": 46.1, "response (vesicle binding)": "136% (inactive)"}
{"smiles": "CCCCCCCC(=O)OC(CN1CCCCCC1)CN1CCCC1=O", "note": "(configuration not stated)", "double positive events": 16.5, "response (vesicle binding)": "372% (inactive)"}
{"smiles": "CN(CCc1cnn(C)c1)Cc1cn(C)nc1-c1ccccc1F", "double positive events": 31.2, "response (vesicle binding)": "291% (inactive)"}
{"smiles": "O=C(NN1C(=O)C2C3C=CC(C3)C2C1=O)c1ccco1", "note": "(configuration not stated)", "double positive events": 43, "response (vesicle binding)": "570% (inactive)"}
{"smiles": "CC(=O)Nc1ccc(NC(=O)CSC2=NS(=O)(=O)c3ccccc3N2)cc1", "double positive events": 46.2, "response (vesicle binding)": "285% (inactive)"}
